Test results reported in ChEMBL document CHEMBL1123881, “Synthesis and antiarrhythmic activity of new 3-[2-(omega-aminoalkoxy)phenoxy]-4-phenyl-3-buten-2-ones and related compounds” (J Med Chem, 1987).
≈ marks a conversion by molar mass, not a printed value.

What was measured:
[1] = The compound was tested for acute toxicity when given intraperitoneally in mouse.; assay type: organism-based; settings: in vivo, ip
Method in brief: (§1)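 Albino CF1 mice of both sexes, 18-20 g, dosed intraperitoneally; survivors observed for 1 week; ten mice per dose. LD50 derived by probit method, confidence limits at p = 0.05.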

Rattus norvegicus [2] = experiment: Antiarrhythmic activity ( protection against CaCl2 induced ventricular fibrillation ) in anesthetized rat administered intravenously; assay type: functional; settings: Heart, iv
Method in brief: (§2)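 Sprague-Dawley albino rats, 180-200 g, conscious or urethane-anesthetized (2.8 g/kg sc). Compound given via caudal or portal vein 2 min, or orally 60 min, before rapid iv 8% CaCl2 at 1 mL/kg. Lead II ECG monitored for fibrillation within 10 min. Five to ten rats per dose.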

Oryctolagus cuniculus = organism: Oryctolagus cuniculus; experiment: Tested in vitro for antiarrhythmic activity in isolated rabbit atria; assay type: functional; settings: Heart
Method in brief: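 Atria from New Zealand rabbits in oxygenated Ringer-Locke at 29 °C, paced with 10-ms, 10-V rectangular pulses at rising frequency to find the maximum driven frequency. This was remeasured before and 10, 15 and 20 min after drug addition. Dose-response curves on the same tissue, repeated 3-5 times. EC values by probit.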

[3] = The compound was tested for acute toxicity when given intraperitoneally in mouse; assay type: organism-based; settings: in vivo, ip; method in brief: as §1
Rattus norvegicus [4] = experiment: The compound was tested for activity on heart rate in anesthetized rat when induced through femoral vein (iv) at a dose of 1 mg/kg; assay type: functional
Method in brief: (§3)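 Heart rate in anesthetized rats, given iv (femoral vein) or into the portal vein. Rate recorded a few seconds before drug administration.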

Canis familiaris [5] = experiment: Antiarrhythmic activity ( protection against epinephrine induced ventricular fibrillation ) in post infarcted conscious dog administered iv.; assay type: functional; settings: Canis lupus familiaris, Heart
Mus musculus [6] = organism: Mus musculus; experiment: (§4) The compound was tested for effective concentration (intradermal injection) that caused local anesthesia in 50% of mice by tail-clip method; assay type: functional, organism-based
Rattus norvegicus [7] = experiment: Antiarrhythmic activity ( protection against CaCl2 induced ventricular fibrillation ) in conscious rat administered intravenously; assay type: functional; settings: Heart, iv; method in brief: as §2
Canis familiaris [8] = experiment: The compound was tested for antiarrhythmic activity in infarcted conscious dog through iv; assay type: functional; settings: Canis lupus familiaris, Heart
Method in brief: (§5)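 Beagle dogs of both sexes, 10-14 kg, coronary ligature under pentobarbital (30 mg/kg iv) with artificial ventilation. Next day, dogs without spontaneous arrhythmia get epinephrine 2-10 µg/kg iv (ear vein). Compound then given iv. ECG at 5-180 min, with epinephrine re-challenge at each time. Maximal ectopic beats/min counted before and after each dose, in 2-4 dogs.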

Rattus norvegicus [9] = experiment: Antiarrhythmic activity ( protection against CaCl2 induced ventricular fibrillation ) in conscious rat administered orally (po); assay type: functional; settings: Heart; method in brief: as §2
Mus musculus [10] = experiment: Antiarrhythmic activity ( protection against aconitine induced initial arrhythmia ) in anesthetized mouse administered perorally; assay type: functional; settings: Heart, po
Method in brief: (§6)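 Albino CF1 mice of both sexes, 20-22 g, pentobarbital-anesthetized (60 mg/kg ip), lead II ECG. Dosing iv (caudal vein) 2 min or orally 60 min before aconitine infusion, 8 µg/mL at 0.32 mL/min for 3 min. ECG read every 10 s. Endpoint is time to initial arrhythmia and to ventricular tachycardia. Ten mice per dose; probit analysis.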

Mus musculus [11] = experiment: Antiarrhythmic activity (protection against aconitine induced ventricular tachycardia) in anesthetized mouse administered through iv.; assay type: functional; settings: Heart; method in brief: as §6
Rattus norvegicus [12] = experiment: Antiarrhythmic activity (protection against CaCl2 induced ventricular fibrillation) in anesthetized rat administered through portal vein (ipv); assay type: functional; settings: Heart; method in brief: as §2
Mus musculus [13] = experiment: Antiarrhythmic activity (protection against aconitine induced initial arrhythmia) in anesthetized mouse administered through iv.; assay type: functional; settings: Heart; method in brief: as §6
Rattus norvegicus [14] = experiment: The compound was tested for activity on heart rate in anesthetized rat when induced through portal vein (ipv) at a dose of 2 mg/kg; assay type: functional; method in brief: as §3
Rattus norvegicus [15] = experiment: The compound was tested for blood electrolyte K+ in rat serum when induced through femoral vein (iv) at a dose of 5 mg/kg; assay type: functional
Method in brief: (§7)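 Sprague-Dawley rats of both sexes, 140-150 g. Serum K+ measured by flame photometry 1 h after iv dosing. Five rats per dose.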

Mus musculus [16] = experiment: Antiarrhythmic activity ( protection against aconitine induced ventricular tachycardia) in anesthetized mouse administered perorally; assay type: functional; settings: Heart, po; method in brief: as §6
[17] = The compound was tested for acute toxicity when given intravenously in rat; assay type: organism-based; settings: in vivo, iv
Method in brief: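 Sprague-Dawley rats of both sexes, 120-140 g, dosed intravenously; survivors observed for 1 week. LD50 derived by probit method, confidence limits at p = 0.05.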

Rattus norvegicus [18] = experiment: Activity on heart rate in anesthetized rat when induced through femoral vein (iv), at 5 mg/kg; assay type: functional; method in brief: as §3
Canis familiaris [19] = experiment: The compound was tested for antiarrhythmic activity in infarcted conscious dog through iv(ear or caudal vein); assay type: functional; settings: Canis lupus familiaris, Heart; method in brief: as §5
Mus musculus [20] = experiment: Antiarrhythmic activity ( protection against aconitine induced initial arrhythmia ) in anesthetized mouse administered through iv(ear or caudal vein); assay type: functional; settings: Heart; method in brief: as §6
Canis familiaris [21] = experiment: Antiarrhythmic activity ( protection against epinephrine induced ventricular fibrillation ) in post infarcted conscious dog administered iv(ear or caudal vein); assay type: functional; settings: Canis lupus familiaris, Heart
Rattus norvegicus [22] = experiment: The compound was tested for blood electrolyte K+ in rat serum when induced through femoral vein (iv),at 20 mg/kg; assay type: functional; method in brief: as §7
Rattus norvegicus [23] = experiment: The compound was tested for activity on heart rate in anesthetized rat when induced through portal vein (ipv),at 14 mg/kg; assay type: functional; method in brief: as §3
Mus musculus [24] = experiment: Antiarrhythmic activity ( protection against aconitine induced ventricular tachycardia) in anesthetized mouse administered through iv(ear or caudal vein); assay type: functional; settings: Heart; method in brief: as §6
Mus musculus [25] = experiment: Antiarrhythmic activity ( protection against aconitine induced initial arrhythmia ) in anesthetized mouse administered through iv.; assay type: functional; settings: Heart; method in brief: as §6
Mus musculus [26] = organism: Mus musculus; experiment: as §4; assay type: functional, organism-based; remark: listed apart in the source
Method in brief: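 Tail-clip test in albino CF1 mice of both sexes, 18-20 g. Intradermal tail injection of 0.1 mL/mouse about 1 cm from the root.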

Mus musculus [27] = experiment: Antiarrhythmic activity ( protection against aconitine induced ventricular tachycardia) in anesthetized mouse administered through iv.; assay type: functional; settings: Heart; method in brief: as §6
Rattus norvegicus [28] = experiment: The compound was tested for activity on heart rate in anesthetized rat when induced through femoral vein (iv) at dose of 1 mg/kg; assay type: functional; method in brief: as §3
Rattus norvegicus [29] = experiment: The compound was tested for antiarrhythmic activity ( protection against CaCl2 induced ventricular fibrillation ) in anesthetized rat.; assay type: functional; settings: Heart; method in brief: as §2
Rattus norvegicus [30] = experiment: The compound was tested for blood electrolyte K+ in rat serum when induced through femoral vein (iv) at dose of 5 mg/kg; assay type: functional; method in brief: as §7
Rattus norvegicus [31] = experiment: The compound was tested for activity on heart rate in anesthetized rat when induced through portal vein (ipv) at dose of 1 mg/kg; assay type: functional; method in brief: as §3

Compound	LD50 [1] [mg/kg]	ED50 (Rattus norvegicus [2]) [mg/kg]	EC30 (Oryctolagus cuniculus) [µg/mL]	LD50 [3] [mg/kg]	LD50 [17] [mg/kg]	other results
CC(=O)/C(=C\c1ccccc1)Oc1cc(Cl)ccc1OCCN1CCCCC1	185	0.9	3 (≈ 7.5 µM)	–	–	–
CCN(CC)CCOc1ccccc1OCC(C)=O	–	7	15 (≈ 56.5 µM)	125	–	–
CCN(CC)CCOc1ccc(Cl)cc1O/C(=C/c1ccccc1)C(C)=O	170	0.6	2 (≈ 5.16 µM)	–	–	–
C/C=C(/Oc1ccccc1OCCN(CC)CC)C(C)=O	80	3	5 (≈ 17.2 µM)	–	–	–
CCN(CC)CCOc1ccccc1O/C(=C/c1ccccc1)C(C)=O [ZOCAINONE]	72	0.46	0.7 (≈ 1.98 µM)	–	8.9	Activity (Rattus norvegicus [4]): -15%; ED50 (Canis familiaris [5]): 2 mg/kg; EC50 (Mus musculus [6]): 0.01 µg/mL (≈ 0.0283 µM); ED50 (Rattus norvegicus [7]): 0.88 mg/kg; ED50 (Canis familiaris [8]): 2 mg/kg; ED50 (Rattus norvegicus [9]): 13.6 mg/kg; ED50 (Mus musculus [10]): 132 mg/kg; ED50 (Mus musculus [11]): 11 mg/kg; ED50 (Rattus norvegicus [12]): 2.3 mg/kg; ED50 (Mus musculus [13]): 7.5 mg/kg; Activity (Rattus norvegicus [14]): -1%; Activity (Rattus norvegicus [15]): 12%; ED50 (Mus musculus [16]): 149 mg/kg
CCN(CC)CCOc1ccccc1OC(Cc1ccccc1)C(C)=O (centres undefined)	–	0.75	10 (≈ 28.1 µM)	92	11.7	–
CC(=O)/C(=C\c1ccccc1)Oc1ccccc1OCCCN(C)C	110	–	3 (≈ 8.84 µM)	–	13.5	–
CC(=O)/C(=C\c1ccccc1)Oc1cc(Cl)ccc1OCCN(C(C)C)C(C)C	165	0.62	2 (≈ 4.81 µM)	–	–	–
CC(=O)/C(=C\c1ccccc1)Oc1ccc(OCC(C)N(C)C)cc1 (centres undefined)	100	3	3.5 (≈ 10.3 µM)	–	–	–
CCN(CC)CCOc1ccccc1OC(Cc1ccccc1)C(C)O (centres undefined)	–	1	2.5 (≈ 6.99 µM)	85	–	–
CC(=O)/C(=C\c1ccccc1)Oc1ccccc1OCCCN(C(C)C)C(C)C	60	0.1	0.32 (≈ 0.809 µM)	–	11.4	–
CC(=O)/C(=C\c1ccccc1)Oc1ccccc1OCCCN1CCN(C)CC1	125	–	1.3 (≈ 3.3 µM)	–	23.9	–
C=C[C@H]1CN2CC[C@H]1C[C@@H]2[C@@H](O)c1ccnc2ccc(OC)cc12 [QUINIDINE]	–	–	3.9 (≈ 12 µM)	–	–	Activity (Rattus norvegicus [18]): -30%; ED50 (Canis familiaris [19]): 5.5 mg/kg; ED50 (Rattus norvegicus [7]): 3.2 mg/kg; ED50 (Rattus norvegicus [9]): 47.7 mg/kg; ED50 (Mus musculus [10]): 122 mg/kg; ED50 (Rattus norvegicus [12]): 13.5 mg/kg; ED50 (Mus musculus [20]): 15.2 mg/kg; ED50 (Canis familiaris [21]): 1 mg/kg; Activity (Rattus norvegicus [22]): 3%; ED50 (Mus musculus [16]): 158 mg/kg; Activity (Rattus norvegicus [23]): -36%; ED50 (Mus musculus [24]): 14 mg/kg
CCN(CC)CCCOc1ccccc1O/C(=C/c1ccccc1)C(C)=O	95	–	0.41 (≈ 1.12 µM)	–	11.1	ED50 (Mus musculus [25]): 4.3 mg/kg; ED50 (Canis familiaris [5]): 1 mg/kg; ED50 (Rattus norvegicus [7]): 0.3 mg/kg; EC50 (Mus musculus [26]): 0.0099 µg/mL (≈ 0.0269 µM); ED50 (Mus musculus [27]): 4.9 mg/kg; ED50 (Canis familiaris [8]): 1 mg/kg; ED50 (Rattus norvegicus [9]): 35 mg/kg; ED50 (Mus musculus [10]): 82 mg/kg; Activity (Rattus norvegicus [28]): -6%; ED50 (Rattus norvegicus [29]): 0.18 mg/kg; ED50 (Rattus norvegicus [12]): 0.6 mg/kg; Activity (Rattus norvegicus [30]): -8%; Activity (Rattus norvegicus [31]): 4%; ED50 (Mus musculus [16]): 83 mg/kg
CC(=O)/C(=C\c1ccccc1)Oc1ccccc1OCC(O)CN1CCN(C)CC1 (centres undefined)	175	7.5	10 (≈ 24.4 µM)	–	–	–
CC(=O)/C(=C\c1ccccc1)Oc1ccccc1OCCN1CCCC1	–	1	3 (≈ 8.54 µM)	45	–	–
CC(=O)/C(=C\c1ccccc1)Oc1ccccc1OCCN1CCOCC1	180	5	6 (≈ 16.3 µM)	–	30	–
CC(=O)/C(=C\c1ccccc1)Oc1ccccc1OCCN1CCCCC1	–	–	3 (≈ 8.21 µM)	63	11.2	–
CC(=O)/C(=C\c1ccccc1)Oc1ccc(OCC(O)CNC(C)(C)C)cc1 (centres undefined)	–	3.5	2.8 (≈ 7.3 µM)	–	–	–
CCN(CC)CCOc1ccccc1O/C(=C/c1ccccc1)C(=O)c1ccccc1	–	–	2.8 (≈ 6.74 µM)	125	–	–
CC(=O)/C(=C\c1ccccc1)Oc1ccccc1OCC(C)N(C)C (centres undefined)	45	0.9	2 (≈ 5.89 µM)	–	–	–
CCN(CC)CCNC(=O)c1ccc(N)cc1 [PROCAINAMIDE]	–	48.1	45.8 (≈ 195 µM)	312	121	–
CCN(CC)CCOc1ccccc1OCC(C)O (centres undefined)	–	7.1	15 (≈ 56.1 µM)	187	–	–
CCN(CC)CCOc1ccc(O/C(=C/c2ccccc2)C(C)=O)cc1	163	2	3 (≈ 8.49 µM)	–	–	–
CC(=O)/C(=C\c1ccccc1)Oc1ccccc1OCCCNC(C)(C)C	63	–	2.3 (≈ 6.26 µM)	–	12.5	–
CC(=O)/C(=C\c1ccccc1)Oc1ccccc1OCCN(C(C)C)C(C)C	–	0.5	1 (≈ 2.62 µM)	125	10.1	–
CCN(CC)CCOc1ccccc1O/C(=C/c1ccccc1)C(C)O (centres undefined)	110	1.5	1.9 (≈ 5.34 µM)	–	–	–
CC(=O)/C(=C\c1ccccc1)Oc1ccccc1OCC(O)CNC(C)(C)C (centres undefined)	80	–	0.51 (≈ 1.33 µM)	–	17	–
CC(=O)/C(=C\c1ccccc1)Oc1ccccc1OCCCN1CCCCC1	62	0.2	1.6 (≈ 4.22 µM)	–	6.5	–
